Results on 19 compounds are retold here after ChEMBL document CHEMBL4613265, “Novel Human Neutral Sphingomyelinase 2 Inhibitors as Potential Therapeutics for Alzheimer's Disease” (J Med Chem, 2020).

Broadly, the pIC50 is the negative decadic logarithm of the IC50, by convention in mol/L.

Series [1] has as its target Phosphatidylinositol 4-kinase alpha (Homo sapiens) (UniProt P42356). Kind of series: Inhibition of PI4K3alpha (unknown origin).
The subject of another series is HeLa S3. As to the kind of experiment: Cytotoxicity against human HeLaS3 cells by XTT assay. The format is cell-based. On the technique in general: Formazan colour is commonly taken as a measure of viable cells.
Another series has as its system CCRF-CEM. Kind of series: Cytotoxicity against human CCRF-CEM cells by XTT assay. The class given is cell-based.
In series [2] the target is Phosphatidylinositol 4-kinase beta (Homo sapiens, UniProt Q9UBF8). Kind of series: Inhibition of PI4K3beta (unknown origin).
Phosphatidylinositol 4-kinase beta, sequence (Q9UBF8 whole entry): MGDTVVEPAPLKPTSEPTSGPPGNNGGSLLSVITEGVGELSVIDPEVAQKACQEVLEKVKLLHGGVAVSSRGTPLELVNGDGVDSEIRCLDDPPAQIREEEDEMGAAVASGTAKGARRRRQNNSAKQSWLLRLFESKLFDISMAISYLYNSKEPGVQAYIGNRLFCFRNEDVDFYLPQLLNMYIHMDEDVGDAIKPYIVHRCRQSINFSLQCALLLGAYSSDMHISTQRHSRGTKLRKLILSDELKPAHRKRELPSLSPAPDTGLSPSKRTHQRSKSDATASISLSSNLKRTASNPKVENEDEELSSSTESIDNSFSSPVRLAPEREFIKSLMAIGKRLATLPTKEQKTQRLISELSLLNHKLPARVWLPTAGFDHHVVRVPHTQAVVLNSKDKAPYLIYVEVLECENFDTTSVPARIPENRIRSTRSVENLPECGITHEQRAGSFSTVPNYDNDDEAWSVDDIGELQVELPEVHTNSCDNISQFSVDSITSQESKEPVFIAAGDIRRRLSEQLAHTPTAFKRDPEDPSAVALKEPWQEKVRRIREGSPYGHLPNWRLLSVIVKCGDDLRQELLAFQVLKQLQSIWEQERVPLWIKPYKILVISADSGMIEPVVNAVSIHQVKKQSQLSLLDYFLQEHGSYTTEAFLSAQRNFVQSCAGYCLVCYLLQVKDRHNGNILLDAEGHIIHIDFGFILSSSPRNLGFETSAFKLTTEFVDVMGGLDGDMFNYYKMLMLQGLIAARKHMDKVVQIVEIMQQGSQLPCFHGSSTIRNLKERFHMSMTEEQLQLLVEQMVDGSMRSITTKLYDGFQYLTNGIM
The next series has as its system HL-60. Kind of series: Cytotoxicity against human HL60 cells by XTT assay. The class given is cell-based.
The next series has as its system HepG2. Kind of series: Cytotoxicity against human HepG2 cells by XTT assay. The format is cell-based.
Another series deals with Cytochrome P450. Kind of series: Stability in human liver microsomes assessed as CYP450-mediated metabolism by measuring parent compound remaining at 1 uM measured after 60 mins in presence of NADPH generating system by LC-MS/MS analysis. The format is ADME. To be noted: 1 h. In outline: (§1)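 Liver microsomes from mouse or human, 0.2 mg/mL, with 1 μM compound (final) in 100 mM potassium phosphate at pH 7.4. Adding microsomes started the reaction; triplicates. After 60 min, quenched with 3 volumes of ice-cold acetonitrile containing internal standard.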

Series [3] in a line: Stability in mouse liver microsomes assessed as parent compound remaining at 1 uM measured after 60 mins in absence of NADPH by LC-MS/MS analysis. The format is ADME, Microsome. To be noted: liver microsomes, read-out: Stability. In outline:
(§2)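 Cofactor-free control for cofactor-independent degradation. Mouse or human liver microsomes at 0.2 mg/mL, 1 μM compound (final), 100 mM potassium phosphate at pH 7.4, no NADPH regenerating system. Adding microsomes started the reaction; run in triplicate. Sampled at 60 min and quenched with three volumes of ice-cold acetonitrile spiked with internal standard.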

Series [4] can be described thus: Stability in human liver microsomes assessed as parent compound remaining at 1 uM measured after 60 mins in absence of NADPH by LC-MS/MS analysis. The format is ADME, Microsome. To be noted: liver microsomes, read-out: Stability. In outline:
as §2
On the technique in general: Liver microsomes are a subcellular fraction often used to study metabolism.

Series [5] in a line: Stability in mouse liver microsomes assessed as CYP450-mediated metabolism by measuring parent compound remaining at 1 uM measured after 60 mins in presence of NADPH generating system by LC-MS/MS analysis. The format is ADME. To be noted: 1 h. In outline: as §1
Series [6] deals with T1, Sphingomyelin phosphodiesterase 3 (Homo sapiens, UniProt Q9NY59).
T1 sequence (Q9NY59 whole entry): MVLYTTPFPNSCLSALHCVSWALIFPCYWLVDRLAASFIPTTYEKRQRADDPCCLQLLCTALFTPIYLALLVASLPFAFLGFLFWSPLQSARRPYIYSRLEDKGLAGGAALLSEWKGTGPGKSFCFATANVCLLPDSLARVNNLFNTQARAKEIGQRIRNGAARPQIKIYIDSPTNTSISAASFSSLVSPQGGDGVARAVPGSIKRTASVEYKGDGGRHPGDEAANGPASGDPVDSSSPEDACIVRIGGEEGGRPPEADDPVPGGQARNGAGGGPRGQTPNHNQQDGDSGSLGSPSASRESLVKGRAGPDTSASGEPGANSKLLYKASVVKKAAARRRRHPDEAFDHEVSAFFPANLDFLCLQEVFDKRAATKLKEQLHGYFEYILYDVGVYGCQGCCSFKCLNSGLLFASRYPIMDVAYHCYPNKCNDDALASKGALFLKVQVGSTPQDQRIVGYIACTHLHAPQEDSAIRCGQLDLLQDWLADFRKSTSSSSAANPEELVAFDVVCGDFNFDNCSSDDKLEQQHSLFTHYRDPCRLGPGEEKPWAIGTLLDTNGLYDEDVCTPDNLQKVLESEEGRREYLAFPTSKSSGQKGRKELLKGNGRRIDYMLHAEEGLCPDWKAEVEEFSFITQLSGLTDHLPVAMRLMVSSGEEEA
Kind of series: Inhibition of human recombinant full-length nSMase expressed in HEK293 cells using sphingomyelin as substrate measured after 1 hr by alkaline phosphatase, choline oxidase and horseradish peroxidase dependent H2O2 detection-coupled amplex reagent based fluorescence assay.

pIC50: −log10 of the molar value. Calls of active or inactive are those of the source. The calls are words filed in the database; no cut-off is given here.

Phosphatidylinositol 4-kinase alpha (Homo sapiens), sequence (P42356 whole entry, looked up): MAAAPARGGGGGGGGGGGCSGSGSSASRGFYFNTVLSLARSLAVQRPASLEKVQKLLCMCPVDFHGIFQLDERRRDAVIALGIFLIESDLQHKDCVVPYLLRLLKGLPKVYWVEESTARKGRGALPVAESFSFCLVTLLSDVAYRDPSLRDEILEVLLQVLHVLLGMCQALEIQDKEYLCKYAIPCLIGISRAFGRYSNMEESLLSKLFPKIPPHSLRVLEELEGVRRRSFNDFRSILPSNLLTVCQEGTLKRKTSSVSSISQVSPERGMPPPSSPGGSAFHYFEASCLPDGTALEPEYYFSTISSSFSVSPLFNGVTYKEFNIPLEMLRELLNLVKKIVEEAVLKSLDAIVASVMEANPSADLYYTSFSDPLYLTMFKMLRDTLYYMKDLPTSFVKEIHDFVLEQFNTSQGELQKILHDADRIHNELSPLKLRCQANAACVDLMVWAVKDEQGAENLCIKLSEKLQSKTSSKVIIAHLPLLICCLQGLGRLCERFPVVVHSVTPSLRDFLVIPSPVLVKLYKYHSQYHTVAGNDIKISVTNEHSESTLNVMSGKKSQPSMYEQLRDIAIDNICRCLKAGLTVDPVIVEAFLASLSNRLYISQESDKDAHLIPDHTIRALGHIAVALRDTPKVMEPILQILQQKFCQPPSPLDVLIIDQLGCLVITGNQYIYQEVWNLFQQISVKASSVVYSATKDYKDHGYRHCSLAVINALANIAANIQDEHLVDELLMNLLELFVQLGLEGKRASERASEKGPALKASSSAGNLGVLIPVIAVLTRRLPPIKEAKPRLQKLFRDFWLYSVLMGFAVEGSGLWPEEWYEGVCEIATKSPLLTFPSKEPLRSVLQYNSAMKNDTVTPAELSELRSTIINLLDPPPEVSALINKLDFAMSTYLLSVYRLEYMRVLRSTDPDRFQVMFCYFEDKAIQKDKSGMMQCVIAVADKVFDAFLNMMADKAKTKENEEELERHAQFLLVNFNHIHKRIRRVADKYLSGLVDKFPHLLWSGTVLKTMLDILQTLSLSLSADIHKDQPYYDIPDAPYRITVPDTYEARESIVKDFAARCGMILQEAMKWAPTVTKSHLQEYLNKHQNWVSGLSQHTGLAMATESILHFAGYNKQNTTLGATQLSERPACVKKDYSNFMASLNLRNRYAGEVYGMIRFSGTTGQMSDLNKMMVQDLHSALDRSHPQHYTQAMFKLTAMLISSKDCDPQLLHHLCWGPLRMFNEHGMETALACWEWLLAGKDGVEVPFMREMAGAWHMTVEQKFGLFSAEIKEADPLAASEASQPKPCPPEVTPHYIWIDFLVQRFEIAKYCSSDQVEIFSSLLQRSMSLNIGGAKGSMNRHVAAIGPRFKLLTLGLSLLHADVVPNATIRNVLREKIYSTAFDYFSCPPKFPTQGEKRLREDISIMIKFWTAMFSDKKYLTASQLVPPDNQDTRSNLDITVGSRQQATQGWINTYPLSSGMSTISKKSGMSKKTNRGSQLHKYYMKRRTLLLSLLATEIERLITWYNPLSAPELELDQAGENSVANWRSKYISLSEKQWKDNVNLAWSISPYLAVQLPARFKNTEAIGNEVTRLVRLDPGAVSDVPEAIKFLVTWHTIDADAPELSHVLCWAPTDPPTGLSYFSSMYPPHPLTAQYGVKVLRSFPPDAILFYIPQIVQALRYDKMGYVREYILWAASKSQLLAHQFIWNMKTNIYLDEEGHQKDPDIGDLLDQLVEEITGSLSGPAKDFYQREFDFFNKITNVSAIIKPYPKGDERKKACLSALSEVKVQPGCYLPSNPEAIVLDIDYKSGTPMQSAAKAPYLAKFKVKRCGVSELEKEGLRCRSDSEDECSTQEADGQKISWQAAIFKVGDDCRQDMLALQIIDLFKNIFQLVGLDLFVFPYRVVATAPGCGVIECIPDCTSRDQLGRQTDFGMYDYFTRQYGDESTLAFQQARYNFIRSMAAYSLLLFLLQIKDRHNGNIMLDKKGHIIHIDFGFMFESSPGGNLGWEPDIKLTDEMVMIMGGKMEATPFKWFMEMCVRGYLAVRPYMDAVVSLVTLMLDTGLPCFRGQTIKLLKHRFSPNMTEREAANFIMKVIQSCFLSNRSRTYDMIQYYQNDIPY

For the compound `COc1ccc(-c2c(C)nc3c(N4CC[C@H](NC(C)=O)C4)cc(C)nn23)cc1OC`, in series [1], the inhibition result is “inactive”. Besides, the Activity entry in the series with HeLa S3, in the series on CCRF-CEM, with HL-60 and with HepG2 was “Non-Toxic” each time. The same compound had a pIC50 in series [2] of under 5.00.

As to `COc1ccc(-c2c(C)nc3c(N4CCCC4)cc(C)nn23)cc1OC`, the Stability in the series with Cytochrome P450 turned out to be 58%. Besides, the remaining at 1 h, 1 µM in [3] and in series [4] was over 95% each time. The Parent compound remaining in series [5] is listed as 1%.

With `COc1ccc(-c2c(C)nc3c(NCCNC(C)=O)cc(C)nn23)cc1OC`, in series [1], the inhibition result was “inactive”. Besides, in series [6], the pIC50 is under 5.00. The Activity entry in the series with HeLa S3, with CCRF-CEM, in the series with HL-60 and in the series with HepG2 was “Non-Toxic” throughout.

Turning to `COc1ccc(-n2c(C)nc3c(N4CC[C@@H](NC(C)=O)C4)nc(C)nc32)cc1OC`, the pIC50 in series [6] is under 4.00. Besides, the remaining at 1 h, 1 µM in series [3] and in [4] was over 95% in each case. The Parent compound remaining in series [5] worked out at 104%.

As for `COc1ccc(-c2c(C)nc3c(N4CC[C@@H](NS(=O)(=O)c5cccs5)C4)cc(C)nn23)cc1OC`, the Stability with Cytochrome P450 is reported as 95%. Moreover, the remaining at 1 h, 1 µM in series [3] and in series [4] was over 95% throughout. Besides, the Parent compound remaining in series [5] was 78%.

`COc1ccc(-c2c(C)nc3c(N4CC[C@@H](NS(=O)(=O)c5ccc(Cl)cc5)C4)cc(C)nn23)cc1OC`: the Stability in the series with Cytochrome P450 stood at 32%. The remaining at 1 h, 1 µM in [3] and in series [4] was over 95% throughout. For the same compound, in series [5], the Parent compound remaining is recorded as 7%.

On to `CCCCCC(=O)N[C@@H]1CCN(c2cc(C)nn3c(-c4ccc(OC)c(OC)c4)c(C)nc23)C1`, for which the Stability with Cytochrome P450 was determined as 88%. Further, the remaining at 1 h, 1 µM in series [3] and in [4] was over 95% each time. In addition, the Parent compound remaining in series [5] came to 52%.

Regarding `COc1ccc(-c2c(C)nc3c(N4CC[C@@H](NC(=O)C(F)(F)c5ccccc5)C4)cc(C)nn23)cc1OC`, the Stability with Cytochrome P450 stood at 20%. For the same compound, the remaining at 1 h, 1 µM in series [3] and in series [4] was over 95% throughout. Besides, in [5], the Parent compound remaining is on record as 6%.

For `COc1ccc(-c2cnc3c(N4CC[C@@H](NC(C)=O)C4)ccnn23)cc1OC`, in the series on Cytochrome P450, the Stability was found to be 92%. Moreover, the remaining at 1 h, 1 µM in series [3] and in [4] was over 95% in each case. Further, in series [5], the Parent compound remaining stood at 68%.

As for `COc1ccc(-c2c(C)nc3c(N4CC[C@@H](NC(C)=O)C4)cc(C)nn23)cc1OC`, the inhibition entry in [1] is “inactive”. Moreover, the Activity entry in the series on HeLa S3, with CCRF-CEM, with HL-60 and in the series with HepG2 was “Non-Toxic” throughout. For the same compound, the remaining at 1 h, 1 µM in [3] and in [4] was over 95% throughout. The same compound had a pIC50 in series [2] of under 5.00.

As for `COc1ccc(-c2scc3c(N4CC[C@@H](NC(C)=O)C4)nc(C)nc23)cc1OC`, in [6], the pIC50 is under 4.00. For the same compound, the remaining at 1 h, 1 µM in [3] and in [4] was over 95% in each case.

For the compound `COc1ccc(-c2cnc3c(N4CC[C@@H](NC(C)=O)C4)cc(C)nn23)cc1OC`, in the series with Cytochrome P450, the Stability is 28%. In addition, the remaining at 1 h, 1 µM in [3] and in series [4] was over 95% throughout. The Parent compound remaining in series [5] came to 53%.

In the case of `CC(=O)N[C@@H]1CCN(c2cc(C)nn3c(-c4cccs4)c(C)nc23)C1`, in the series on Cytochrome P450, the Stability was 50%. Also, the remaining at 1 h, 1 µM in series [3] and in [4] was over 95% each time. Besides, the Parent compound remaining in series [5] turned out to be 28%.

As for `COc1ccc(-c2c(C)nc3c(N4CC[C@@H](NS(=O)(=O)c5ccc(C)cc5)C4)cc(C)nn23)cc1OC`, the Stability in the series on Cytochrome P450 came out at 29%. Besides, the remaining at 1 h, 1 µM in [3] and in series [4] was over 95% in each case. Further, the Parent compound remaining in series [5] stood at 2%.

As for `COc1ccc(-c2c(C)nc3c(N4CC[C@@H](NS(=O)(=O)c5ccccc5)C4)cc(C)nn23)cc1OC`, in the series on Cytochrome P450, the Stability is 43%. For the same compound, the remaining at 1 h, 1 µM in series [3] and in series [4] was over 95% in each case. In addition, the Parent compound remaining in series [5] stood at 20%.

For the compound `COc1ccc(-c2c(C)oc3c(N4CC[C@@H](NC(C)=O)C4)cc(C)nc23)cc1OC`, the pIC50 in series [6] is under 4.00. Moreover, the remaining at 1 h, 1 µM in series [3] and in series [4] was over 95% in each case.

As to `COc1ccc(-c2c(C)nc3c(N4CC[C@@H](SC(C)=O)C4)cc(C)nn23)cc1OC`, the Stability in the series on Cytochrome P450 is on record as 11%. Besides, the remaining at 1 h, 1 µM in series [3] and in series [4] was over 95% each time. The Parent compound remaining in series [5] is 8%.

As for `COc1ccc(-c2c(C)nc3c(N4CC[C@@H](NS(=O)(=O)c5ccc(C(F)(F)F)cc5)C4)cc(C)nn23)cc1OC`, in the series on Cytochrome P450, the Stability amounted to 61%. Also, the remaining at 1 h, 1 µM in series [3] and in series [4] was over 95% each time. In addition, in series [5], the Parent compound remaining came out at 15%.

Consider `COc1ccc(-c2c(C)nc3c(N4CC[C@@H](NC(=O)C(F)(F)F)C4)cc(C)nn23)cc1OC`, for which the Stability with Cytochrome P450 was determined as 113%. Moreover, the remaining at 1 h, 1 µM in series [3] and in [4] was over 95% in each case. For the same compound, the Parent compound remaining in [5] was 117%.
